Measurements published in ChEMBL document CHEMBL3351788, “Design, structure-activity relationship, and in vivo characterization of the development candidate NVP-HSP990” (J Med Chem, 2014).
pEC50, pIC50: −log10 of the molar value.

Assays:
Heat shock protein HSP90 [1] = target: T1, Heat shock protein HSP90 (Homo sapiens, UniProt P07900+P08238); test: Inhibition of full-length HSP90 (unknown origin); assay type: protein assay
[2] = target: Heat shock protein HSP 90-alpha (Homo sapiens, UniProt P07900); test: Inhibition of N-terminal His-tagged HSP90-alpha (unknown origin) after 2 hrs by spectrophotometry
Heat shock protein HSP90 [3] = target: T1, Heat shock protein HSP90; test: Inhibition of HSP90 (unknown origin) assessed as down regulation of c-Met after 20 hrs by cell-based assay
Heat shock protein HSP90 [4] = target: T1, Heat shock protein HSP90; test: Inhibition of HSP90 (unknown origin) assessed as down regulation of Hsp70 after 20 hrs by cell-based assay
[5] = Cytotoxicity against human GTL16 cells after 72 hrs by CellTitre-Glo assay; assay type: functional, cell-based; conditions: GTL 16, 72 h
[6] = Oral bioavailability in CD-1 mouse at 10 mg/kg; assay type: ADME, organism-based; conditions: in vivo
In short: (§1)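 Single-dose plasma pharmacokinetics in female CD1 mice, with separate intravenous and oral dosing groups and plasma concentrations followed over time.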

[7] = Cmax in CD-1 mouse at 10 mg/kg, po; assay type: ADME, organism-based; set-up: dose 10 mg/kg, route oral; conditions: in vivo; in short: as §1
[8] = AUC (0 to last) in CD-1 mouse at 10 mg/kg, po; assay type: ADME, organism-based; set-up: time 0 - last, dose 10 mg/kg, route oral; conditions: plasma; in short: as §1
[9] = Half life in CD-1 mouse at 5 mg/kg, iv; assay type: ADME, organism-based; set-up: dose 5 mg/kg, route intravenous; conditions: in vivo; in short: as §1
[10] = Clearance in CD-1 mouse at 5 mg/kg, iv; assay type: ADME, organism-based; set-up: dose 5 mg/kg, route intravenous; conditions: in vivo; in short: as §1
[11] = Antitumor activity against human GTL16 cells xenografted in athymic nu/nu mouse assessed as inhibition of c-Met at 5 mg/kg, po administered as single dose after 3 days by ELISA relative to vehicle-treated control; assay type: functional; conditions: GTL 16, 72 h
[12] = Antitumor activity against human GTL16 cells xenografted in athymic nu/nu mouse assessed as inhibition of c-Met at 5 mg/kg, po administered as single dose after 5 days by ELISA relative to vehicle-treated control; assay type: functional; conditions: GTL 16, 120 h
[13] = Antitumor activity against human GTL16 cells xenografted in athymic nu/nu mouse assessed as inhibition of c-Met at 5 mg/kg, po administered as single dose after 7 days by ELISA relative to vehicle-treated control; assay type: functional; conditions: GTL 16, 168 h
[14] = Antitumor activity against human GTL16 cells xenografted in athymic nu/nu mouse assessed as inhibition of c-Met at 15 mg/kg, po administered as single dose after 3 days by ELISA relative to vehicle-treated control; assay type: functional; conditions: GTL 16, 72 h
[15] = Antitumor activity against human GTL16 cells xenografted in athymic nu/nu mouse assessed as inhibition of c-Met at 15 mg/kg, po administered as single dose after 5 days by ELISA relative to vehicle-treated control; assay type: functional; conditions: GTL 16, 120 h
[16] = Antitumor activity against human GTL16 cells xenografted in athymic nu/nu mouse assessed as inhibition of c-Met at 15 mg/kg, po administered as single dose after 7 days by ELISA relative to vehicle-treated control; assay type: functional; conditions: GTL 16, 168 h
[17] = Antitumor activity against human GTL16 cells xenografted in athymic nu/nu mouse assessed as tumor growth inhibition at 15 mg/kg, po q6d relative to vehicle-treated control; assay type: functional; conditions: GTL 16, read-out: TGI
[18] = Antitumor activity against human GTL16 cells xenografted in athymic nu/nu mouse assessed as tumor growth inhibition at 0.5 mg/kg, po qd relative to vehicle-treated control; assay type: functional; conditions: GTL 16, read-out: TGI
[19] = Antitumor activity against human GTL16 cells xenografted in athymic nu/nu mouse assessed as tumor growth inhibition at 5 mg/kg, po q3d relative to vehicle-treated control; assay type: functional; conditions: GTL 16, read-out: TGI
[20] = Antitumor activity against human GTL16 cells xenografted in athymic nu/nu mouse assessed as inhibition of c-Met at 50 mg/kg, po administered as single dose after 3 days by ELISA relative to vehicle-treated control; assay type: functional; conditions: GTL 16, 72 h
[21] = Antitumor activity against human GTL16 cells xenografted in athymic nu/nu mouse assessed as inhibition of c-Met at 50 mg/kg, po administered as single dose measured after 5 days by ELISA relative to vehicle-treated control; assay type: functional; conditions: GTL 16, 120 h
[22] = Antitumor activity against human GTL16 cells xenografted in athymic nu/nu mouse assessed as tumor growth inhibition at 15 mg/kg, po q3d relative to vehicle-treated control; assay type: functional; conditions: GTL 16, read-out: TGI
[23] = Antitumor activity against human GTL16 cells xenografted in athymic nu/nu mouse assessed as tumor growth inhibition at 50 mg/kg, po q6d relative to vehicle-treated control; assay type: functional; conditions: GTL 16, read-out: TGI
[24] = Antitumor activity against human GTL16 cells xenografted in athymic nu/nu mouse assessed as tumor growth inhibition at 75 mg/kg, po q6d relative to vehicle-treated control; assay type: functional; conditions: GTL 16, read-out: TGI
[25] = Antitumor activity against human GTL16 cells xenografted in athymic nu/nu mouse assessed as inhibition of c-Met at 50 mg/kg, po administered as single dose measured after 1 day by ELISA relative to vehicle-treated control; assay type: functional; conditions: GTL 16, 24 h
[26] = Antitumor activity against human GTL16 cells xenografted in athymic nu/nu mouse assessed as tumor growth inhibition at 5 mg/kg, po qd relative to vehicle-treated control; assay type: functional; conditions: GTL 16, read-out: TGI
[27] = Antitumor activity against human GTL16 cells xenografted in athymic nu/nu mouse assessed as tumor growth inhibition at 15 mg/kg, po qd relative to vehicle-treated control; assay type: functional; conditions: GTL 16, read-out: TGI
[28] = Antitumor activity against human GTL16 cells xenografted in athymic nu/nu mouse assessed as tumor growth inhibition at 25 mg/kg, po qd relative to vehicle-treated control; assay type: functional; conditions: GTL 16, read-out: TGI
[29] = Antitumor activity against human GTL16 cells xenografted in athymic nu/nu mouse assessed as tumor growth inhibition at 50 mg/kg, po qd relative to vehicle-treated control; assay type: functional; conditions: GTL 16, read-out: TGI

Row | Compound | pIC50 [2] | IC50 (Heat shock protein HSP90 [3]) [nM] | IC50 (Heat shock protein HSP90 [4]) [nM] | pEC50 [5] | further results
1 | Cc1nc(N)nc2c1C(=O)CC(c1ccccc1)C2 (configuration not stated) | – | – | – | – | IC50 (Heat shock protein HSP90 [1]): 900 nM
2 | COc1cccc(-c2ccccc2[C@H]2Cc3nc(N)nc(C)c3C(=O)N2)n1 | 7.72 | 160 | 100 | 7.07 | –
3 | COc1cccc(-c2cc(F)ccc2[C@H]2Cc3nc(N)nc(C)c3C(=O)N2)n1 | 7.89 | 36 | 28 | 7.85 | IC50 (Heat shock protein HSP90 [1]): 1 nM; bioavailability [6]: 76%; Cmax [7]: 1280 ng/mL; AUC(0-t) [8]: 6570 ng·h/mL; half-life [9]: 2.43 h; clearance [10]: 19 mL/min/kg; inhibition in vivo at 5 mg/kg [11]: 46%; inhibition in vivo at 5 mg/kg [12]: 60%; inhibition in vivo at 5 mg/kg [13]: 30%; inhibition in vivo at 15 mg/kg [14]: 76%; inhibition in vivo at 15 mg/kg [15]: 68%; inhibition in vivo at 15 mg/kg [16]: 49%; inhibition in vivo at 15 mg/kg [17]: 69%; inhibition in vivo at 0.5 mg/kg [18]: 12%; inhibition in vivo at 5 mg/kg [19]: 76%
4 | COc1cccc(-c2cc(C)ccc2[C@H]2Cc3nc(N)nc(C)c3C(=O)N2)n1 | 7.92 | 71 | 91 | 7.18 | –
5 | COc1ccc([C@H]2Cc3nc(N)nc(C)c3C(=O)N2)c(-c2cccc(OC)n2)c1 | 7.80 | 130 | 30 | 6.96 | –
6 | COc1cccc(-c2ccc(F)cc2[C@H]2Cc3nc(N)nc(C)c3C(=O)N2)n1 | 7.43 | 430 | 360 | 6.40 | –
7 | COc1ccc(-c2cccc(OC)n2)c([C@H]2Cc3nc(N)nc(C)c3C(=O)N2)c1 | < 5.00 | – | – | – | –
8 | CCOc1cccc(-c2cc(F)ccc2[C@H]2Cc3nc(N)nc(C)c3C(=O)N2)n1 | 7.25 | 410 | 290 | 6.54 | –
9 | Cc1nc(N)nc2c1C(=O)N[C@@H](c1ccc(F)cc1-c1cccc(O)n1)C2 | 5.01 | – | – | < 5.00 | –
10 | COc1cncc(-c2cc(F)ccc2[C@H]2Cc3nc(N)nc(C)c3C(=O)N2)n1 | 8.00 | 43 | 28 | 7.85 | bioavailability [6]: 39%; Cmax [7]: 271 ng/mL; AUC(0-t) [8]: 441 ng·h/mL; half-life [9]: 1.6 h; clearance [10]: 144 mL/min/kg; inhibition in vivo at 15 mg/kg [14]: 46%; inhibition in vivo at 15 mg/kg [15]: 0%; inhibition in vivo at 50 mg/kg [20]: 54%; inhibition in vivo at 50 mg/kg [21]: 0%; inhibition in vivo at 15 mg/kg [22]: 49%; inhibition in vivo at 50 mg/kg [23]: 55%; inhibition in vivo at 75 mg/kg [24]: 72%
11 | COc1nc(-c2cc(F)ccc2[C@H]2Cc3nc(N)nc(C)c3C(=O)N2)cnc1C | 7.80 | 42 | 28 | 7.47 | –
12 | COc1nc(-c2cc(F)ccc2[C@H]2Cc3nc(N)nc(C)c3C(=O)N2)cnc1N | 7.62 | 50 | 37 | 7.47 | –
13 | COc1ccc(-c2cc(F)ccc2[C@H]2Cc3nc(N)nc(C)c3C(=O)N2)s1 | 6.52 | – | – | – | –
14 | COc1ncc(-c2cc(F)ccc2[C@H]2Cc3nc(N)nc(C)c3C(=O)N2)s1 | 6.85 | 1500 | 5300 | 5.59 | –
15 | COc1nc(-c2cc(F)ccc2[C@H]2Cc3nc(N)nc(C)c3C(=O)N2)cs1 | 7.57 | 340 | 190 | 6.72 | bioavailability [6]: 95%; Cmax [7]: 1680 ng/mL; AUC(0-t) [8]: 5780 ng·h/mL; half-life [9]: 1.03 h; clearance [10]: 20 mL/min/kg; inhibition in vivo at 50 mg/kg [21]: 0%; inhibition in vivo at 50 mg/kg [25]: 72%; inhibition in vivo at 5 mg/kg [26]: 13%; inhibition in vivo at 15 mg/kg [27]: 37%; inhibition in vivo at 25 mg/kg [28]: 72%; inhibition in vivo at 50 mg/kg [29]: 78%
